The values below come from ChEMBL document CHEMBL4387708, “Enhancement of Benzothiazoles as Pteridine Reductase-1 Inhibitors for the Treatment of Trypanosomatidic Infections” (J Med Chem, 2019).

The test system of the first data set is Trypanosoma cruzi. Briefly: Growth inhibition of trypomastigote form of Trypanosoma cruzi Y infected in human U2OS cells at 50 uM measured after 72 hrs by DRAQ5 DNA dye based confocal microscopic analysis relative to control. It counts as organism-based. Conditions: Trypanosoma cruzi, Y, U2OS, read-out: GI.
`Nc1nc2c(O)cc(C(=O)NCc3ccc(Cl)c(Cl)c3)cc2s1`: the inhibition at 50 µM stood at 42%.

Turning to `COC(=O)C1CCN(C(=O)c2ccc(CSc3ccc4nc(N)sc4c3)cc2)CC1`, the inhibition at 50 µM worked out at 16.3%.

The next data set relates to Leishmania infantum. As to the kind of experiment: Growth inhibition of luciferase expressing Leishmania infantum axenic amastigotes infected in human THP1 cells at 10 uM measured after 72 hrs by steady-glo luminescence assay relative to control. The data set is classed as organism-based. Conditions: Leishmania infantum, THP-1, 72 h; read-out: GI.
For `Nc1nc2c(O)cc(C(=O)NCc3ccc(Cl)c(Cl)c3)cc2s1`, the inhibition at 10 µM was 24%.

Still in this data set, the particulars now being: leishmania infantum, 72 h, 10 µM.
In the case of `COC(=O)C1CCN(C(=O)c2ccc(CSc3ccc4nc(N)sc4c3)cc2)CC1`, the “growth inhibition (GI)” value was “Non-Toxic”.

The target in a further data set is T1, Pteridine reductase 1 (Leishmania major, UniProt Q01782).
T1 sequence (Q01782 whole entry): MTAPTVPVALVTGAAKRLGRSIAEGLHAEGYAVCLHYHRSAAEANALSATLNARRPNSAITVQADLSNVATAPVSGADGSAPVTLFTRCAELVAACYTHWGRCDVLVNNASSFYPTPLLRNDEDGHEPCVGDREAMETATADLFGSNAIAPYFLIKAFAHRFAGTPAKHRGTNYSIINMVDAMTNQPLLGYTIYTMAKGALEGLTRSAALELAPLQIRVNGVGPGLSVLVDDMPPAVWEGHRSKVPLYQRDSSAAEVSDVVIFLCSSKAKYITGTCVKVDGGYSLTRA
Briefly: Inhibition of Leishmania major pteridine reductase 1 using di-hydrobiopterine as substrate in presence of NADPH. Conditions: read-out: IC50. Summed up: (§1)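 Photometric PTR1 assay with NADPH and dihydrobiopterin substrate. H₄B formation is coupled non-enzymatically to cytochrome c reduction, read as signal increase at 550 nm.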
Regarding `COC(=O)C1CCN(C(=O)c2ccc(CSc3ccc4nc(N)sc4c3)cc2)CC1`, the IC50 came to 15.1 µM.

Target in the next data set: not listed separately
As to the kind of experiment: Inhibition of N-terminal His-tagged Trypanosoma brucei pteridine reductase 1 using di-hydrobiopterine as substrate measured at 1 min interval for 50 mins in presence of NADPH.
Conditions: not given
A digest of the protocol: as §1
As to `COC(=O)C1CCN(C(=O)c2ccc(CSc3ccc4nc(N)sc4c3)cc2)CC1`, the IC50 was 0.93 µM.

A further data set deals with Trypanosoma brucei. Briefly: Inhibition of N-terminal His-tagged Trypanosoma brucei pteridine reductase 1 at 50 uM using di-hydrobiopterine as substrate measured at 1 min interval for 50 mins in presence of NADPH relative to control.
Conditions: not given
A digest of the protocol: as §1
On to `Nc1nc2c(O)cc(C(=O)NCc3ccc(Cl)c(Cl)c3)cc2s1`, for which the inhibition is 11.8%.

For `COC(=O)C1CCN(C(=O)c2ccc(CSc3ccc4nc(N)sc4c3)cc2)CC1`, the inhibition is > 60%.

In the next data set the test system is Trypanosoma brucei. Briefly: Growth inhibition of Trypanosoma brucei bloodstream forms measured after 72 hrs by resazurin-based fluorescence assay. The data set is classed as organism-based.
Conditions: not given
Summed up: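 Mid-log bloodstream-form T. brucei were seeded at a final 5 x 10^3/mL in supplemented HMI-9 with serial compound dilutions. Cultures ran 72 h at 37 °C, 5% CO₂, then 4 h more after resazurin. Fluorescence was read at ex 540/em 620 nm, and EC₅₀ was fitted by non-linear regression.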
For orientation: Resazurin is reduced to fluorescent resorufin, in cell work by metabolically active cells.
`Nc1nc2c(O)cc(C(=O)NCc3ccc(Cl)c(Cl)c3)cc2s1` had an EC50 of 5.9 µM.

The next data set has as its target T2, Pteridine reductase 1 (Leishmania major) (UniProt Q01782).
T2 sequence (whole entry): T1 sequence (Q01782 whole entry)
As to the kind of experiment: Inhibition of Leishmania major pteridine reductase 1 at 50 uM using di-hydrobiopterine as substrate in presence of NADPH relative to control.
Conditions: not given
Summed up:
as §1
As for `Nc1nc2c(O)cc(C(=O)NCc3ccc(Cl)c(Cl)c3)cc2s1`, the inhibition amounted to 8.7%.

With `COC(=O)C1CCN(C(=O)c2ccc(CSc3ccc4nc(N)sc4c3)cc2)CC1`, the inhibition is > 60%.

The next data set has as its system Trypanosoma brucei. As to the kind of experiment: Growth inhibition of Trypanosoma brucei bloodstream forms at 10 uM measured after 72 hrs by resazurin-based fluorescence assay relative to control. It counts as organism-based. Conditions: Trypanosoma brucei, read-out: GI.
With `Nc1nc2c(O)cc(C(=O)NCc3ccc(Cl)c(Cl)c3)cc2s1`, the inhibition at 10 µM is > 60%.

On to `COC(=O)C1CCN(C(=O)c2ccc(CSc3ccc4nc(N)sc4c3)cc2)CC1`, for which the inhibition at 10 µM lay in the range of 42 to 53%.

A further data set deals with Trypanosoma brucei. Briefly: Inhibition of PTR1 in Trypanosoma brucei bloodstream forms assessed as potentiation of methotrexate-induced parasitic cell growth inhibition at 10 uM measured after 72 hrs by resazurin-based fluorescence assay (reference value: 19 +/- 6%).
Conditions: not given
A digest of the protocol:
(§2)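 Bloodstream-form T. brucei resazurin assay: 72 h at 37 °C, 5% CO₂, then fluorescence at ex 540/em 620 nm. Benzothiazole was tested at 10 μM alone and with 4 μM methotrexate. The index is the combination's activity divided by the sum of the activities of 10 μM benzothiazole and 4 μM methotrexate given separately.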
Take `COC(=O)C1CCN(C(=O)c2ccc(CSc3ccc4nc(N)sc4c3)cc2)CC1`: the growth inhibition (GI) was found to be 93%.

A further data set relates to Trypanosoma brucei. Briefly: Inhibition of PTR1 in Trypanosoma brucei bloodstream forms assessed as potentiation of methotrexate-induced parasitic cell growth inhibition by measuring potentiation index at 10 uM measured after 72 hrs by resazurin-based fluorescence assay relative to control (methotrexate).
Conditions: not given
It counts as functional. Summed up: as §2
With `COC(=O)C1CCN(C(=O)c2ccc(CSc3ccc4nc(N)sc4c3)cc2)CC1`, the Ratio is given as 1.3.

In the next data set the target is Voltage-gated inwardly rectifying potassium channel KCNH2 (Homo sapiens, UniProt Q12809). As to the kind of experiment: Displacement of Tracer Red from human ERG by fluorescence polarization assay.
Voltage-gated inwardly rectifying potassium channel KCNH2, sequence (Q12809 whole entry): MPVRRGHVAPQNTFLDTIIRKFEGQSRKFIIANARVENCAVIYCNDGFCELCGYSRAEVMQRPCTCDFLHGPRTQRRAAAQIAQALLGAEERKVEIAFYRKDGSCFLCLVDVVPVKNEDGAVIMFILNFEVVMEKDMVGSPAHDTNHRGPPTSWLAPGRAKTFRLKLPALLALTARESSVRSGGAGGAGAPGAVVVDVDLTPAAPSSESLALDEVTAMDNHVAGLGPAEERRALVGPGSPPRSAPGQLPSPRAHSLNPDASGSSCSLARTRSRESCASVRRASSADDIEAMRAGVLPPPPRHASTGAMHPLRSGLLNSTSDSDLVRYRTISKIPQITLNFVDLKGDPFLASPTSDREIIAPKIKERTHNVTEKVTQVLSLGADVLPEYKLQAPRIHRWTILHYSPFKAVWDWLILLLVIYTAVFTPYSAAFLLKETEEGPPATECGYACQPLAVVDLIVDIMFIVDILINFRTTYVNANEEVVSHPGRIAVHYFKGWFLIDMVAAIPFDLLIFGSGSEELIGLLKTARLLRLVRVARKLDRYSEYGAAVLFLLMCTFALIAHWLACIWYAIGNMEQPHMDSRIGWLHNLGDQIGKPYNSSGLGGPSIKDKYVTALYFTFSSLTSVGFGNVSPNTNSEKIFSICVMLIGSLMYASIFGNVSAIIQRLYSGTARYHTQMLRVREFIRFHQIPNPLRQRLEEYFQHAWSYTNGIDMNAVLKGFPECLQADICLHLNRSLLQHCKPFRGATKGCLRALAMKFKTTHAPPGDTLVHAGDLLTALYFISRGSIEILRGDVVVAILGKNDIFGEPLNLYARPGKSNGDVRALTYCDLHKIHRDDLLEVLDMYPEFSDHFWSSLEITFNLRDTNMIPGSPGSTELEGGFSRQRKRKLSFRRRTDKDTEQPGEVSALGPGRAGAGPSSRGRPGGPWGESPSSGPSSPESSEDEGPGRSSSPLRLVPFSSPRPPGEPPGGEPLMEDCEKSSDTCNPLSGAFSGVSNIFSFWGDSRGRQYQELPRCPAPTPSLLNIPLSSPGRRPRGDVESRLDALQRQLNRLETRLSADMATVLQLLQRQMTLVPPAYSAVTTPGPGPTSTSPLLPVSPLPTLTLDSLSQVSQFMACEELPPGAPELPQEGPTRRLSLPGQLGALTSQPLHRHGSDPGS
Conditions: not given
Take `Nc1nc2c(O)cc(C(=O)NCc3ccc(Cl)c(Cl)c3)cc2s1`: the IC50 is > 25 µM.

Take `COC(=O)C1CCN(C(=O)c2ccc(CSc3ccc4nc(N)sc4c3)cc2)CC1`: the IC50 was > 25 µM.

The target of another data set is T3, Cytochrome P450 1A2 (Homo sapiens, UniProt P05177).
T3 sequence (P05177 whole entry): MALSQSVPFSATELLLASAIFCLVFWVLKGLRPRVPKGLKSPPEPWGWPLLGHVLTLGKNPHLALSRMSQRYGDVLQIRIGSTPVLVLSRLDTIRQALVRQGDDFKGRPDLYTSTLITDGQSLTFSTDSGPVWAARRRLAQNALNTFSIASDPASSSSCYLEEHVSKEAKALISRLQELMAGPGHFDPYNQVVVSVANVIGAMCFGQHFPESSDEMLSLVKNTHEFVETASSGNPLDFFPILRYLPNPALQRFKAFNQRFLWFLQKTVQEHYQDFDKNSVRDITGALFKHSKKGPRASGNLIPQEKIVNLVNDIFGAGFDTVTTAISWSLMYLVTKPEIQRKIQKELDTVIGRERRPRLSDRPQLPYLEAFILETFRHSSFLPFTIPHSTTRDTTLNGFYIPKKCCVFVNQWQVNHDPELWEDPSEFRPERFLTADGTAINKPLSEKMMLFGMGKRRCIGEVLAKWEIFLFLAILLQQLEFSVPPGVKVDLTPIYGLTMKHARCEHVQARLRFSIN
Briefly: Inhibition of human CYP1A2 expressed in baculovirus infected insect cells using beetle D-luciferin as substrate preincubated for 30 mins followed by NADPH addition and measured after 30 mins by CYP450-Glo assay.
Conditions: not given
Consider `Nc1nc2c(O)cc(C(=O)NCc3ccc(Cl)c(Cl)c3)cc2s1`, for which the IC50 is > 25 µM.

On to `COC(=O)C1CCN(C(=O)c2ccc(CSc3ccc4nc(N)sc4c3)cc2)CC1`, for which the IC50 was > 25 µM.

A further data set deals with Cytochrome P450 2C9 (Homo sapiens, UniProt P11712). Briefly: Inhibition of human CYP2C9 expressed in baculovirus infected insect cells using beetle D-luciferin as substrate preincubated for 30 mins followed by NADPH addition and measured after 30 mins by CYP450-Glo assay.
Cytochrome P450 2C9, sequence (P11712 whole entry): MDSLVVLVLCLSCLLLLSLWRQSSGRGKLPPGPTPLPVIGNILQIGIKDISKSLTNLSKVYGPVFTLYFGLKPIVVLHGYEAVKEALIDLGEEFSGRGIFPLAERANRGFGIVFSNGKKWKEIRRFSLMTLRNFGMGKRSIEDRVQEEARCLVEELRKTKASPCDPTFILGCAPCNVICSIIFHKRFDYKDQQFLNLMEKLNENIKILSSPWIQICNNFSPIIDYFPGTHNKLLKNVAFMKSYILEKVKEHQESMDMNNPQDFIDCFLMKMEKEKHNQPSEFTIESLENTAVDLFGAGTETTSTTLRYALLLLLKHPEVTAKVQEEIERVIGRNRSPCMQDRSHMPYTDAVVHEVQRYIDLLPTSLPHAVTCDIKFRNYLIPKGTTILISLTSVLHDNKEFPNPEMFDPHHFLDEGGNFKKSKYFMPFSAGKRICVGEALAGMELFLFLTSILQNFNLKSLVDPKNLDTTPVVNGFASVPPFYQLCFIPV
Conditions: not given
`Nc1nc2c(O)cc(C(=O)NCc3ccc(Cl)c(Cl)c3)cc2s1`: the IC50 was > 25 µM.

On to `COC(=O)C1CCN(C(=O)c2ccc(CSc3ccc4nc(N)sc4c3)cc2)CC1`, for which the IC50 was > 25 µM.

The target of a further data set is Cytochrome P450 2C19 (Homo sapiens, UniProt P33261). Briefly: Inhibition of human CYP2C19 expressed in baculovirus infected insect cells using beetle D-luciferin as substrate preincubated for 30 mins followed by NADPH addition and measured after 30 mins by CYP450-Glo assay.
Cytochrome P450 2C19, sequence (P33261 whole entry): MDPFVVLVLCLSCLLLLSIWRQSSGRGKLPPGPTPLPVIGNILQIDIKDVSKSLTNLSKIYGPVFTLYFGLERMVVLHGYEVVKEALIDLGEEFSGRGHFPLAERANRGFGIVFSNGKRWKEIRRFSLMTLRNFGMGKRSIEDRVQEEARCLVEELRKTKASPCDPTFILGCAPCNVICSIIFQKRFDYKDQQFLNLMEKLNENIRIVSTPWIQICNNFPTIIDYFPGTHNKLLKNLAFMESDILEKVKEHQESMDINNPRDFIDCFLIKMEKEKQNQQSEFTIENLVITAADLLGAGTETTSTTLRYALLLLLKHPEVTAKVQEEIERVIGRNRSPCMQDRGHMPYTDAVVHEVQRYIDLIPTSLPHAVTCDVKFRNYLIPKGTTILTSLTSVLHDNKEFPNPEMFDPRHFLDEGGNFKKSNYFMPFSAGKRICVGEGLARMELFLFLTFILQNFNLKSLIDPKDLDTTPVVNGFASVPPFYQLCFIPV
Conditions: not given
Take `Nc1nc2c(O)cc(C(=O)NCc3ccc(Cl)c(Cl)c3)cc2s1`: the IC50 is > 25 µM.

For `COC(=O)C1CCN(C(=O)c2ccc(CSc3ccc4nc(N)sc4c3)cc2)CC1`, the IC50 was < 10 µM.

In another data set the target is Cytochrome P450 2D6 (Homo sapiens, UniProt P10635). Briefly: Inhibition of human CYP2D6 expressed in baculovirus infected insect cells using beetle D-luciferin as substrate preincubated for 30 mins followed by NADPH addition and measured after 30 mins by CYP450-Glo assay.
Cytochrome P450 2D6, sequence (P10635 whole entry): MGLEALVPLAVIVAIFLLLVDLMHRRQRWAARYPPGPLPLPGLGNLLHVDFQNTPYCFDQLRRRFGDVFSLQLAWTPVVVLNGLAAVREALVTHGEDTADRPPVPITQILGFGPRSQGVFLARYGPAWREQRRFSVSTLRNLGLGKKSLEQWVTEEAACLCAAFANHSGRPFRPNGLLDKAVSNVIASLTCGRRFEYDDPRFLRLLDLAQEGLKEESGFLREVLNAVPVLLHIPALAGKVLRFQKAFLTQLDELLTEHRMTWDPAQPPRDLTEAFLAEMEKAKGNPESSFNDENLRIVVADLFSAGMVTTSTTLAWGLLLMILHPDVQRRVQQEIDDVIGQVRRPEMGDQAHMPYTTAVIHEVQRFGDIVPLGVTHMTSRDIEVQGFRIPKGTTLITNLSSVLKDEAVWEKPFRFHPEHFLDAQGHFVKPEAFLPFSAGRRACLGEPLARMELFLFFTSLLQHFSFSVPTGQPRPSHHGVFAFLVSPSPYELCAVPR
Conditions: not given
For the molecule `Nc1nc2c(O)cc(C(=O)NCc3ccc(Cl)c(Cl)c3)cc2s1`, the IC50 is > 25 µM.

On to `COC(=O)C1CCN(C(=O)c2ccc(CSc3ccc4nc(N)sc4c3)cc2)CC1`, for which the IC50 was < 10 µM.

The next data set deals with Cytochrome P450 3A4 (Homo sapiens, UniProt P08684). Briefly: Inhibition of human CYP3A4 expressed in baculovirus infected insect cells using beetle D-luciferin as substrate preincubated for 30 mins followed by NADPH addition and measured after 30 mins by CYP450-Glo assay.
Cytochrome P450 3A4, sequence (P08684 whole entry): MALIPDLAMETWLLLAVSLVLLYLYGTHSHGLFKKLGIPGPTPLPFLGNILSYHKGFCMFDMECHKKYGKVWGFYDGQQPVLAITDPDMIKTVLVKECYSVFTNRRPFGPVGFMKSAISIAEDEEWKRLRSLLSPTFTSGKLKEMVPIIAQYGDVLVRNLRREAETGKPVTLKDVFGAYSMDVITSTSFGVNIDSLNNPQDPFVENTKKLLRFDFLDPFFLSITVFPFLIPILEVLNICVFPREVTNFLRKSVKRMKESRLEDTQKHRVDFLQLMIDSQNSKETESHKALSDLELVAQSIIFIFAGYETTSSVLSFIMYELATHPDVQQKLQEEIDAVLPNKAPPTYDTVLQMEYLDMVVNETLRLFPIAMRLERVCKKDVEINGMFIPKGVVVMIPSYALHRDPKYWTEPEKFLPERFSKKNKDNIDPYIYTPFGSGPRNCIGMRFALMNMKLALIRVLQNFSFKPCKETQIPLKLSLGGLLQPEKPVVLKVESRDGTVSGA
Conditions: not given
For `Nc1nc2c(O)cc(C(=O)NCc3ccc(Cl)c(Cl)c3)cc2s1`, the IC50 was > 25 µM.

Regarding `COC(=O)C1CCN(C(=O)c2ccc(CSc3ccc4nc(N)sc4c3)cc2)CC1`, the IC50 is < 10 µM.

Tested on in a further data set: not listed separately
As to the kind of experiment: Cytotoxicity against human A549 cells after 48 hrs by Celltiter-glo assay.
Conditions: not given
The data set is classed as cell-based. (In ATP-based viability assays light output follows the ATP content of the culture.)
Take `Nc1nc2c(O)cc(C(=O)NCc3ccc(Cl)c(Cl)c3)cc2s1`: the GI50 at 48 h was > 25 µM.

Turning to `COC(=O)C1CCN(C(=O)c2ccc(CSc3ccc4nc(N)sc4c3)cc2)CC1`, the GI50 at 48 h was > 25 µM.

Tested on in another data set: not listed separately
As to the kind of experiment: Cytotoxicity against human THP1 cells after 72 hrs by MTT assay. Conditions: read-out: NOAEL. The data set is classed as cell-based, THP-1.
As for `Nc1nc2c(O)cc(C(=O)NCc3ccc(Cl)c(Cl)c3)cc2s1`, the MNTC at 72 h was > 25 µM.

As for `COC(=O)C1CCN(C(=O)c2ccc(CSc3ccc4nc(N)sc4c3)cc2)CC1`, the MNTC at 72 h is > 25 µM.

Tested on in a further data set: not listed separately
Briefly: Cytotoxicity against human U2OS cells assessed as reduction in cell number.
Conditions: not given
The data set is classed as cell-based.
Take `Nc1nc2c(O)cc(C(=O)NCc3ccc(Cl)c(Cl)c3)cc2s1`: the GI50 is > 25 µM.

In the case of `COC(=O)C1CCN(C(=O)c2ccc(CSc3ccc4nc(N)sc4c3)cc2)CC1`, the GI50 is > 25 µM.

Tested on in a further data set: not listed separately
Briefly: Mitochondrial toxicity in human 786-O cells measured after 6 hrs by MitoTracker Red chloromethyl-X-rosamine based assay. The data set is classed as cell-based, 786-0.
Conditions: not given
Consider `Nc1nc2c(O)cc(C(=O)NCc3ccc(Cl)c(Cl)c3)cc2s1`, for which the half-inhibitory concentration (IC50) at 6 h was > 25 µM.

As to `COC(=O)C1CCN(C(=O)c2ccc(CSc3ccc4nc(N)sc4c3)cc2)CC1`, the IC50 at 6 h is > 25 µM.

Tested on in the next data set: not listed separately
As to the kind of experiment: Selectivity ratio of IC50 for Leishmania major pteridine reductase 1 to IC50 for N-terminal His-tagged Trypanosoma brucei pteridine reductase 1.
Conditions: not given
Regarding `Nc1nc2c(O)cc(C(=O)NCc3ccc(Cl)c(Cl)c3)cc2s1`, the Ratio IC50 lay within 2 to 100.

As to `COC(=O)C1CCN(C(=O)c2ccc(CSc3ccc4nc(N)sc4c3)cc2)CC1`, the Ratio IC50 was 2 to 100.

One may read the IC50 as the concentration that inhibits the measured activity by half. One may read the EC50 as the concentration giving half of the maximal effect. A high value points to a less potent agent. Usually GI50 stands for the concentration at which growth is held to half of that of the control.
